From ChEMBL document CHEMBL4834401, “Structure-Activity Relationship Studies of Coumarin-like Diacid Derivatives as Human G Protein-Coupled Receptor-35 (hGPR35) Agonists and a Consequent New Design Principle” (J Med Chem, 2021)
pEC50, pIC50: −log10 of the molar value. Activity calls are given as the source filed them. The rule behind the calls is not given here.

What was measured:
[1] = target: T1, G-protein coupled receptor 35 (Homo sapiens, UniProt Q9HC97); assay: Agonist activity at human GPR35 receptor expressed in HT-29 cells assessed as reduction in dynamic mass redistribution response in presence of GPR35 antagonist ML-145 by DMR assay; type: functional, cell-based
T1 sequence (Q9HC97 whole entry): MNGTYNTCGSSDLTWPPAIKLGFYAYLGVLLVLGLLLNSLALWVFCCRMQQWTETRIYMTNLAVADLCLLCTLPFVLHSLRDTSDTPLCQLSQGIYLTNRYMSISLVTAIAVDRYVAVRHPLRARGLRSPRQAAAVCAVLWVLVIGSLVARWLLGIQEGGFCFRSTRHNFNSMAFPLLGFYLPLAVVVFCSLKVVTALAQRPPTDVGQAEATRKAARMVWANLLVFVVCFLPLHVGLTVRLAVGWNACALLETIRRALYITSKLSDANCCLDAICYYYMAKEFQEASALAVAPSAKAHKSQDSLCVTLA

[2] = target: T1, G-protein coupled receptor 35; assay: Agonist activity at human GPR35 receptor expressed in CHO-K1 cells assessed as desensitization of zaprinast-induced DMR response preincubated for 1 hr followed by zaprinast stimulation by DMR desensitization assay; type: functional, cell-based
[3] = target: Mu-type opioid receptor (Homo sapiens) (UniProt P35372); assay: Agonist activity at mu-opioid receptor (unknown origin) at 1 uM; type: functional
Sequence of Mu-type opioid receptor (Homo sapiens) (P35372 whole entry): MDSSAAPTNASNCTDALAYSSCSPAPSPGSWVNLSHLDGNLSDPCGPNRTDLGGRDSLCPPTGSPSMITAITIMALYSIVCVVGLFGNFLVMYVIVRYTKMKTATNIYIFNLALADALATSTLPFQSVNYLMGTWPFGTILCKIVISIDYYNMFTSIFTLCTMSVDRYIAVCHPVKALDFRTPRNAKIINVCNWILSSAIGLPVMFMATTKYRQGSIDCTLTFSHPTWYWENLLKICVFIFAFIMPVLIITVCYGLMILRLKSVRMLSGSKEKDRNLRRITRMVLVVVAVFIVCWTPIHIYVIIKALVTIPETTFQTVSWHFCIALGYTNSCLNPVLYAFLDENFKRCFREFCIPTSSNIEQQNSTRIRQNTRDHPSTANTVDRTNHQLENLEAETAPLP
Method in brief: (§1)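 Each receptor was expressed separately in its own cell line, and compounds were added at 1 μM. Cells were seeded on biosensor plates and grown overnight to a confluent monolayer. They were then washed, kept in Hank's balanced salt solution, and equilibrated 1 h in the reader. After a 2 min baseline, the label-free dynamic mass redistribution (DMR) response was recorded immediately after compound addition.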

[4] = target: Histamine H1 receptor (Homo sapiens) (UniProt P35367); assay: Agonist activity at histamine H1 receptor receptor (unknown origin) at 1 uM
Sequence of Histamine H1 receptor (Homo sapiens) (P35367 whole entry, looked up): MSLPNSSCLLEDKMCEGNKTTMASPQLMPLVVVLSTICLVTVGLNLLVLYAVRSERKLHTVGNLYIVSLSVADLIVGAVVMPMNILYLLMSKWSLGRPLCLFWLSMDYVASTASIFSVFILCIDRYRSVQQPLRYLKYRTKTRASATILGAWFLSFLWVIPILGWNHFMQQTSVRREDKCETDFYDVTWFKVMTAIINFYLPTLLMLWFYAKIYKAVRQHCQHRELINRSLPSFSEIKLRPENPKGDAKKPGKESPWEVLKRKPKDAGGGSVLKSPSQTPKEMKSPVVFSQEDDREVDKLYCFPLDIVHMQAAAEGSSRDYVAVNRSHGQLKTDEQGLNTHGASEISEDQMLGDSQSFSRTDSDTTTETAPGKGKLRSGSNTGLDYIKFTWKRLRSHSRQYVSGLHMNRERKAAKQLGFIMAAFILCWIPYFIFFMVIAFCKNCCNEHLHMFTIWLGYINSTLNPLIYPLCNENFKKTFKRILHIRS

[5] = target: T1, G-protein coupled receptor 35; assay: Agonist activity at human GPR35 receptor expressed in CHO-K1 cells assessed as dynamic mass redistribution response by DMR assay; type: functional, cell-based
[6] = target: Muscarinic acetylcholine receptor M3 (Homo sapiens) (UniProt P20309); assay: Agonist activity at muscarinic M3 receptor (unknown origin) at 1 uM; type: functional; method in brief: as §1
Sequence of Muscarinic acetylcholine receptor M3 (Homo sapiens) (P20309 whole entry, looked up): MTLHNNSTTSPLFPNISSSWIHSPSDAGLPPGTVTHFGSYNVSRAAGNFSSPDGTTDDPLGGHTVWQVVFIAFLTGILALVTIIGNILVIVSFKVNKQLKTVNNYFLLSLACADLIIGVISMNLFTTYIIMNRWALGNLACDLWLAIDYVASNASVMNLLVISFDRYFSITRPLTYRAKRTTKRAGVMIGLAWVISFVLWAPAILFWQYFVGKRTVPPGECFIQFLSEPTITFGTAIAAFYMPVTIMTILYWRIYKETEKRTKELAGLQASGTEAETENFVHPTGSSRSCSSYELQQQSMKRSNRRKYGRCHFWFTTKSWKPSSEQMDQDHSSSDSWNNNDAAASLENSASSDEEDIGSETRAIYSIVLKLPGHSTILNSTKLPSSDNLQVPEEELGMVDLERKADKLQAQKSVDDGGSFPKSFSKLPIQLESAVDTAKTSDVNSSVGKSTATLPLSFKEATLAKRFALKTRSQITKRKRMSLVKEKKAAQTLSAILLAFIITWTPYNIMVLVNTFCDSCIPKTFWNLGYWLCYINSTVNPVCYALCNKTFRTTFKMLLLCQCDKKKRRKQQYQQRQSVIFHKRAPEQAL

[7] = target: T2, Free fatty acid receptor 4 (Homo sapiens) (UniProt Q5NUL3); assay: Agonist activity at FFA4 receptor (unknown origin) at 1 uM; type: functional; method in brief: as §1
T2 sequence (whole entry): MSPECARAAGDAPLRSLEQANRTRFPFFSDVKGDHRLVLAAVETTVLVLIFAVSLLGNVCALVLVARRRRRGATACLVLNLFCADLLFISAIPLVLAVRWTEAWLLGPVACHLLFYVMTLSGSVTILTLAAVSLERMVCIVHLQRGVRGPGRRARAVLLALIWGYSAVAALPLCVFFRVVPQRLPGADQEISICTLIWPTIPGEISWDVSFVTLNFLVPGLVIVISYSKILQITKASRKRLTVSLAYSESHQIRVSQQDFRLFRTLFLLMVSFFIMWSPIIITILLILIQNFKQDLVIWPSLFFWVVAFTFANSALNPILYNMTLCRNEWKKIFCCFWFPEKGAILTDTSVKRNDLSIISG

[8] = target: T1, G-protein coupled receptor 35; assay: Agonist activity at human GPR35 receptor expressed in HT-29 cells assessed as dynamic mass redistribution response by DMR assay; type: functional, cell-based
[9] = target: D(2) dopamine receptor (Homo sapiens) (UniProt P14416); assay: Agonist activity at dopamine D2 receptor (unknown origin) at 1 uM; type: functional; method in brief: as §1
Sequence of D(2) dopamine receptor (Homo sapiens) (P14416 whole entry): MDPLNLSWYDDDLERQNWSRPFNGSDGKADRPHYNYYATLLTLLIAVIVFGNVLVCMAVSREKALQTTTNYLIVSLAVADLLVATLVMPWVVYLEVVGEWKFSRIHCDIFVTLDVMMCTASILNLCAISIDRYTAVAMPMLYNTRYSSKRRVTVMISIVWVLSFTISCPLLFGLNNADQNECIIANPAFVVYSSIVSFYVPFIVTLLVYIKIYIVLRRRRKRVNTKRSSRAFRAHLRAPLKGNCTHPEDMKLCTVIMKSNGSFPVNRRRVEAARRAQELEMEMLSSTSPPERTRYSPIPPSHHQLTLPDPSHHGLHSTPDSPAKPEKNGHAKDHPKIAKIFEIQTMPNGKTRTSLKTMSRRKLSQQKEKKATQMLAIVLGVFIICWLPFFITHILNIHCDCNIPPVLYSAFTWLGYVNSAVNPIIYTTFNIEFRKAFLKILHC

[10] = target: T1, G-protein coupled receptor 35; assay: Agonist activity at human GPR35 receptor expressed in HT-29 cells assessed as desensitization of zaprinast-induced DMR response preincubated for 1 hr followed by zaprinast stimulation by DMR desensitization assay; type: functional, cell-based
[11] = target: T1, G-protein coupled receptor 35; assay: Agonist activity at human GPR35 receptor expressed in HEK293T cells co-expressing beta-arrestin2 assessed as induction of beta-arrestin2 recruitment by BRET assay; type: functional, cell-based

Structure (SMILES) | pIC50 [1] | pIC50 [2] | Activity [3] | Activity [4] | pEC50 [5] | Activity [6] | Activity [7] | pEC50 [8] | Activity [9] | pIC50 [10] | pEC50 [11]
Cc1c2[nH]c(C(=O)O)cc(=O)c2cc2c(=O)cc(C(=O)O)[nH]c12 | 6.10 | 9.13 | inactive | inactive | 8.97 | inactive | inactive | 8.10 | inactive | 8.70 | –
COc1ccccc1-c1cc2cc(C(=O)O)c(=O)oc2cc1O | 6.92 | – | – | – | – | – | – | 4.62 | – | 4.75 | –
CCCOc1ccccc1-c1nc2[nH]nnc2c(=O)[nH]1 | – | – | inactive | – | – | – | inactive | – | inactive | – | –
CCCCc1cc2c(=O)cc(C(=O)O)[nH]c2c2c(=O)cc(C(=O)O)[nH]c12 [BUFROLIN] | – | – | – | – | – | – | – | – | – | – | 7.89
Cc1c2nc(C(=O)O)cc(Cl)c2cc2c(Cl)cc(C(=O)O)nc12 | 5.60 | 8.45 | inactive | inactive | 8.29 | inactive | inactive | 7.27 | inactive | 7.82 | –
COc1cccc(-c2cc3cc(C(=O)O)c(=O)oc3cc2O)c1 | 5.65 | – | – | – | – | – | – | 5.80 | – | 5.86 | –
Cc1c2oc(=O)c(C(=O)O)cc2cc2cc(C(=O)O)c(=O)oc12 | 6.46 | – | – | – | – | – | – | 6.85 | – | 7.38 | –
O=C(O)c1cc2c(oc1=O)c(Br)cc1cc(-c3nnn[nH]3)c(=O)oc12 | 6.08 | 7.80 | inactive | inactive | 7.59 | inactive | inactive | 7.74 | inactive | 7.74 | –
O=C(O)c1cc2cc(Br)c(O)cc2oc1=O | 6.89 | – | – | – | – | – | – | – | – | – | –
COc1cccc(-c2cc3cc(C(=O)O)c(=O)oc3c3cc(C(=O)O)c(=O)oc23)c1 | 6.77 | – | – | – | – | – | – | 7.82 | – | 8.52 | –
O=C(O)c1cc2cc(-c3cccs3)c(O)cc2oc1=O | 6.80 | – | – | – | – | – | – | 5.54 | – | 5.84 | –
O=C(O)c1cc2c(oc1=O)c(-c1ccc(F)cc1)cc1cc(C(=O)O)c(=O)oc12 | 5.99 | – | – | – | – | – | – | 7.48 | – | – | –
COc1cc(C(=O)O)nc2c(C)c3nc(C(=O)O)cc(OC)c3cc12 | 6.55 | 8.21 | inactive | inactive | 8.09 | inactive | inactive | 7.00 | inactive | 7.19 | –
COc1ccc(-c2cc3cc(C(=O)O)c(=O)oc3c3cc(C(=O)O)c(=O)oc23)cc1 | 6.33 | 8.61 | inactive | inactive | 8.16 | inactive | inactive | 7.70 | inactive | 8.15 | –
O=C(O)c1cc(C(=O)O)c2c(n1)C(=O)C(=O)c1cc(C(=O)O)[nH]c1-2 [PYRROLOQUINOLINE QUINONE] | 6.24 | – | – | – | – | – | – | 7.15 | – | 7.52 | –
